Source: ChEMBL document CHEMBL4316619 (Bioorg Med Chem Lett, 2019)
Activity calls are given as the source filed them. The calls are words filed in the database; no cut-off is given here.

What was measured:
[1] = biological target: Non-structural protein 1 (Influenza A virus (strain A/Puerto Rico/8/1934 H1N1)) (UniProt P03496); test: Inhibition of NS1 in Influenza A virus A/PR/8/34 (H1N1) infected in MDCK cells assessed as restoration of protein-induced reduction in IFN-beta mRNA expression at 20 uM measured after 6 hrs by RT-PCR analysis; type: cell-based; details: Influenza A virus (A/Puerto Rico/8/1934(H1N1))
Chain of Non-structural protein 1 (Influenza A virus (strain A/Puerto Rico/8/1934 H1N1)) (P03496 whole entry): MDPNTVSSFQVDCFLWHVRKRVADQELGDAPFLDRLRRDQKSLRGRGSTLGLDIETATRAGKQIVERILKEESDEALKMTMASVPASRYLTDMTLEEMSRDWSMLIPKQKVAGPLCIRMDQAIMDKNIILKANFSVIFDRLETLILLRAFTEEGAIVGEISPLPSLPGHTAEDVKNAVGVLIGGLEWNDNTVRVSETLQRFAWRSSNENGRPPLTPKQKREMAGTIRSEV
In short: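 MDCK cells infected with A/PR/8/34 at MOI 2 and incubated 6 h with compound at 20 μM. Cells harvested; IFN-β and β-actin mRNA detected by RT-PCR. Poly(I:C) lane serves as positive control for IFN-β induction.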

[2] = system: Influenza A virus; test: Antiviral activity against Influenza A virus A/PR/8/34 (H1N1) infected in MDCK cells assessed as fold reduction in virus titer at 10 uM measured after 48 hrs by hemagglutination assay relative to control; type: functional, A/Puerto Rico/8/1934(H1N1)
In short: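 MDCK cells were infected with A/PR/8/34 (H1N1) at MOI 0.1 and incubated with compound for 48 h. Supernatant virus was then quantified by hemagglutination assay and standard TCID50 analysis. The single-concentration screen used 10 μM and reports fold reduction in titer. Dose-response runs used triplicate cultures, with percent titer decrease back-calculated from TCID50.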

[3] = system: MDCK; test: Cytotoxicity against MDCK cells assessed as reduction in cell viability measured after 48 hrs by CellTiter Glo assay; type: cell-based, Canis lupus familiaris; details: dog
In short: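 MDCK cells were incubated with compound under the conditions of the 48 h replication assay. Cytotoxicity was read with the CellTiter-Glo ATP viability assay. Follow-up viability testing used 5, 10, 50 and 100 μM.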

[4] = Stability of the compound in mouse liver microsomes assessed as parent compound remaining measured after 15 mins; type: ADME, Microsome; details: read-out: Stability
In short: (§1)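 Mouse liver microsomes; percent parent compound remaining measured at 0, 15 and 30 min.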

[5] = biological target: Luciferin 4-monooxygenase (Photinus pyralis) (UniProt P08659); test: Effect on firefly luciferase activity expressed in 293 cells at 50 uM by luminescence assay; type: cell-based
Chain of Luciferin 4-monooxygenase (Photinus pyralis) (P08659 whole entry): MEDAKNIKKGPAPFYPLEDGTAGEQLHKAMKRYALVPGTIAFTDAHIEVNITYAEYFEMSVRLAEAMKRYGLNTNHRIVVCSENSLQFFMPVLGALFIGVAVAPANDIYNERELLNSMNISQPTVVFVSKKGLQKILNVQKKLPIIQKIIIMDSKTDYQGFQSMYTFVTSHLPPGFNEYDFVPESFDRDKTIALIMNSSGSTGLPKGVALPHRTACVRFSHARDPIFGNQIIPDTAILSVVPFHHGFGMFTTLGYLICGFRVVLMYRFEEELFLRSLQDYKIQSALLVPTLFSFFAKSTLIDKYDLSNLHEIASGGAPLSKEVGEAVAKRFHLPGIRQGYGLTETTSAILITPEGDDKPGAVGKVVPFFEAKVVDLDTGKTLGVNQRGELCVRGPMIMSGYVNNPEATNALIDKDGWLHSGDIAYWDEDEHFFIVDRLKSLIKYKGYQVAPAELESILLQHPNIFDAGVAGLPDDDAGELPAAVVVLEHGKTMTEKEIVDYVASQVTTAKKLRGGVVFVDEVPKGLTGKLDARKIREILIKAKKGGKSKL

[6] = system: Influenza B virus; test: Antiviral activity against Influenza B virus (B/Brisbane/60/2008) infected in MDCK cells assessed as reduction in virus-induced cytopathic effect measured on day 5 by Celltiter-Glo luminescence assay; type: functional, organism-based
[7] = Stability of the compound in mouse liver microsomes assessed as parent compound remaining measured after 30 mins; type: ADME, Microsome; details: read-out: Stability; in short: as §1
[8] = Cytotoxicity against MDCK cells assessed as reduction in cell viability measured on day 5 by Celltiter-Glo luminescence assay; type: cell-based, Canis lupus familiaris; details: dog, MDCK cells
In short: (§2)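 MDCK cells were infected with seasonal influenza A strains through NIAID resources and scored for protection from virus-induced cell death. Compounds were tested at four concentrations (0.8, 4, 20, 100 μM). EC50/EC90 (reduction of viral cell death) and CC50 (reduction of cell viability) were derived in μM, and SI50 = CC50/EC50.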

[9] = system: Influenza A virus; test: Effect on NS1 protein expression in Influenza A virus A/PR/8/34 (H1N1) infected in MDCK cells at 20 uM by Western blot analysis; type: functional, organism-based; details: A/Puerto Rico/8/1934(H1N1)
In short: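 MDCK cells, uninfected or infected with A/PR/8/34, treated with DMSO or compound at 20 μM. NS1 protein detected by Western blot, with α-tubulin as loading control.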

[10] = system: Influenza A virus; test: Antiviral activity against Influenza A virus (A/California/7/2009(H1N1)) infected in MDCK cells assessed as reduction in virus-induced cytopathic effect measured on day 5 by Celltiter-Glo luminescence assay; type: functional, organism-based; details: 120 h; in short: as §2
[11] = Stability of the compound in mouse liver microsomes assessed as parent compound remaining measured immediately; type: ADME, Microsome; details: read-out: Stability; in short: as §1
[12] = Aqueous kinetic solubility of the compound; type: physicochemical; details: buffer
[13] = system: Saccharomyces cerevisiae; test: Effect on growth of Yeast 9526-6-2 harboring pYES at 50 uM measured up to 60 hrs; type: organism-based; details: in vivo
In short: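 Control yeast carrying empty pYES and NS1-expressing NS1-pYES strain grown with DMSO or compound at 50 μM. Growth measured as OD600 at 22, 42 and 60 h.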

[14] = system: Influenza A virus H3N2; test: Antiviral activity against Influenza A virus (A/Brisbane/10/2007(H3N2)) infected in MDCK cells assessed as reduction in virus-induced cytopathic effect measured on day 5 by Celltiter-Glo luminescence assay; type: functional, organism-based; details: 120 h; in short: as §2
[15] = biological target: Non-structural protein 1 (Influenza A virus (strain A/Puerto Rico/8/1934 H1N1)) (UniProt P03496); test: Inhibition of Influenza A virus A/PR/8/34 (H1N1) NS1 expressed in 293 cells assessed as increase in poly(I:C)-induced IFN-beta reporter activity treated 16 hrs […] measured after 24 hrs by luciferase reporter gene assay; type: cell-based; details: Influenza A virus (A/Puerto Rico/8/1934(H1N1))
In short: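 293 cells co-transfected with a human IFN-β promoter-driven firefly luciferase reporter and NS1 expression constructs. At 16 h post-transfection, poly(I:C) 50 μg/mL plus compound (20 μM) or 1% DMSO added for a further 24 h; luciferase read by luminometer. Untransfected cells serve as baseline.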

[16] = Apparent permeability across basolateral to apical side in human Caco2 cells measured after 2 hrs; type: ADME, cell-based; details: caco-2, 2 h
In short: (§3)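 Permeability was measured across Caco-2 monolayers in both directions, apical to basolateral and basolateral to apical. […] Runs were done with and without 3% BSA, and mass recovery (%) was reported for each direction. Efflux ratio = Papp B→A / Papp A→B.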

[17] = Apparent permeability across apical to basolateral side in human Caco2 cells measured after 2 hrs; type: ADME, cell-based; details: caco-2, 2 h; in short: as §3

SMILES | fold change (FC) [2] | Activity [3] | further results
O=C(NCCCc1ccccc1)c1ccccc1O |  |  | inhibition [1]: Active
Cc1nn(-c2ccccc2)c2nc3[nH]c(=O)[nH]c(=O)c3c(-c3ccc4c(c3)OCO4)c12 | 4 | Non-Toxic | 
COc1ccc(-c2c(C#N)c(N)nc3c2c(C)nn3-c2ccc(C)cc2)cc1OC | 0 | Non-Toxic | 
COc1cc(-c2ccnc3c2c(C)nn3-c2cccc(F)c2)ccc1O | 0 | Non-Toxic | 
COc1cc(-c2c(C#N)c(N)nc3c2c(C)nn3-c2ccc(F)cc2)ccc1O | 256 | Non-Toxic | remaining at 0.25 h [4]: 74%; Activity [5]: inactive; Activity [6]: inactive; remaining at 0.5 h [7]: 60%; CC50 at 5 day [8]: 24.7 to 48.3 µM; Activity [9]: inactive; EC50 [10]: 2.1 µM; EC90 [10]: 4.6 µM; remaining at 0 min [11]: 100%; Kinetic_solubility [12]: 3 µM; Activity [13]: Non-Toxic; inhibition [1]: Active; EC50 [14]: 10.1 µM; EC90 [14]: > 50 µM; inhibition [15]: Active
COc1cc(-c2c(C#N)c(N)nc3c2c(C)nn3-c2ccc(Cl)cc2)ccc1O | 32 | Non-Toxic | 
COc1cc(-c2c(C#N)c(N)nc3c2c(C)nn3-c2ccccc2)ccc1O | 32 | Non-Toxic | 
COc1cc(-c2c(C#N)c(N)nc3c2c(C)nn3-c2ccccc2)cc(OC)c1OC | 16 | Non-Toxic | 
COc1cc(-c2c(C(=O)O)cnc3c2c(C)nn3-c2ccc(F)cc2)ccc1O | 4 | Non-Toxic | 
COc1cc(-c2c3c(C)nn(-c4ccccc4)c3nc3[nH]c(=O)[nH]c(=O)c23)ccc1O | 2 | Non-Toxic | 
COc1ccc(-c2c3c(C)nn(-c4ccccc4)c3nc3[nH]c(=O)[nH]c(=O)c23)cc1O | 2 | Non-Toxic | 
COc1cc(-c2c(C#N)c(N)nc3c2c(C)nn3-c2ccc(C)c(C)c2)cc(OC)c1OC | 0 | Non-Toxic | 
COc1cc(-c2c(C#N)c(N)nc3c2c(C)nn3-c2ccc(Cl)cc2)cc(OC)c1OC | 0 | Non-Toxic | 
COc1cc(-c2c(C#N)c(O)nc3c2c(C)nn3-c2ccccc2)ccc1O | 16 | Non-Toxic | 
Cc1nn(-c2ccc(Cl)cc2)c2nc(N)c(C#N)c(-c3ccc(O)c(O)c3)c12 | 256 | Non-Toxic | Papp [16]: 2.64 ×10⁻⁶ cm/s; remaining at 0.25 h [4]: 93%; Activity [5]: inactive; Activity [6]: inactive; remaining at 0.5 h [7]: 90%; CC50 at 5 day [8]: 20.4 to 31.9 µM; Activity [9]: inactive; EC50 [10]: > 50 µM; EC90 [10]: > 50 µM; remaining at 0 min [11]: 100%; Kinetic_solubility [12]: 1.9 µM; Papp [17]: 0.34 ×10⁻⁶ cm/s; Activity [13]: Non-Toxic; inhibition [1]: Active; EC50 [14]: > 50 µM; EC90 [14]: > 50 µM; inhibition [15]: Active
COc1cc(-c2c(C#N)c(N)nc3c2c(C)nn3-c2ccc(C)c(C)c2)ccc1O | 4 | Non-Toxic | 
COc1cc(-c2ccnc3c2c(C)nn3-c2ccc(F)cc2)ccc1O | 2 | Non-Toxic | 
COc1cc(-c2c(C#N)c(N)nc3c2c(C)nn3-c2ccc(C)cc2)cc(OC)c1OC | 32 | Non-Toxic | 
COc1cc(-c2c3c(C)nn(-c4ccccc4)c3nc3[nH]c(=O)[nH]c(=O)c23)cc(OC)c1O | 4 | Non-Toxic | 
COc1ccc(-c2c(C#N)c(N)nc3c2c(C)nn3-c2ccc(F)cc2)cc1OC | 2 | Non-Toxic | 
